Assay [1] concerns HCT-116. Briefly: Induction of cell cycle arrest in human HCT-116 cells assessed as sub-G1 phase at 0.5 uM incubated for 48 hrs by propidium iodide based flow cytometry analysis (reference value: 2.1 %). The assay is classed as functional.
Assay [2] concerns HCT-116. Briefly: Induction of cell cycle arrest in human HCT-116 cells assessed as S phase at 2.5 uM incubated for 48 hrs by propidium iodide based flow cytometry analysis (reference value: 7.8 %). Format: functional. A general note: A flow cytometer gives signals particle by particle.
Assay [3] relates to HCT-116. Briefly: Induction of apoptosis in human HCT-116 cells assessed as late apoptotic cells at 0.5 uM incubated for 48 hrs by annexin-V and propidium iodide staining based flow cytometry analysis (reference value: 1.48 %). The assay is classed as functional.
Assay [4] relates to HCT-116. Briefly: Induction of cell cycle arrest in human HCT-116 cells assessed as S phase at 0.5 uM incubated for 48 hrs by propidium iodide based flow cytometry analysis (reference value: 7.8 %). The assay is classed as functional.
Assay [5] has as its system HCT-116. Briefly: Induction of cell cycle arrest in human HCT-116 cells assessed as sub-G1 phase at 2.5 uM incubated for 48 hrs by propidium iodide based flow cytometry analysis (reference value: 2.1 %). The assay is classed as functional.
For assay [6], the system named is HCT-116. Briefly: Induction of cell cycle arrest in human HCT-116 cells assessed as G0/G1 phase incubated for 48 hrs by propidium iodide based flow cytometry analysis. Format: functional. As to conditions: dose microM 0.5-2.5, time 48.0 hrs.
The subject of assay [7] is HCT-116. Briefly: Induction of apoptosis in human HCT-116 cells assessed as viable cells at 1 uM incubated for 48 hrs by annexin-V and propidium iodide staining based flow cytometry analysis (reference value: 96.29 %). Format: functional. As to conditions: read-out: Activity.
In assay [8] the test system is HCT-116. Briefly: Induction of cell cycle arrest in human HCT-116 cells assessed as G2/M phase at 0.5 uM incubated for 48 hrs by propidium iodide based flow cytometry analysis (reference value: 15.3 %). Format: functional.
The next assay concerns BT-474. Briefly: Cytotoxicity against human BT-474 cells assessed as reduction in cell viability incubated for 48 hrs by MTT assay. The assay is classed as functional, cell-based. Conditions: BT-474, 48 h. The method in brief:
(§1)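 Cancer cell lines were exposed to drug for 48 h, and the 50% inhibitory concentration was determined. Values are averages of three individual experiments. A549, HCT-116, BT-474 and MDA-MB-231 are human lines; B16F10 is a murine melanoma line.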
Background: Tetrazolium dyes change colour on reduction, which living cells bring about.

For assay [9], the system named is HCT-116. Briefly: Induction of mitochondrial membrane potential loss in human HCT-116 cells assessed as cells with hyperpolarized mitochondria by measuring decrease in J-aggregates red fluorescence intensity at 0.5 uM incubated for 48 hrs by JC1 staining based flow cytometry analysis (reference value: 86.42 %). The assay is classed as functional. The arrangement: scale not given: the % may be the effect or the level left.

The test system of assay [10] is HCT-116. Briefly: Induction of apoptosis in human HCT-116 cells assessed as increase in late apoptotic cells incubated for 48 hrs by annexin-V and propidium iodide staining based flow cytometry analysis. The assay is classed as functional, cell-based. Conditions: dose microM 0.5-2.5, time 48.0 hrs.
Assay [11] deals with HCT-116. Briefly: Induction of apoptosis in human HCT-116 cells assessed as late apoptotic cells at 1 uM incubated for 48 hrs by annexin-V and propidium iodide staining based flow cytometry analysis (reference value: 1.48 %). Format: functional.
Assay [12] relates to HCT-116. Briefly: Induction of apoptosis in human HCT-116 cells assessed as viable cells at 2.5 uM incubated for 48 hrs by annexin-V and propidium iodide staining based flow cytometry analysis (reference value: 96.29 %). Format: functional. Conditions: read-out: Activity.
The subject of assay [13] is HCT-116. Briefly: Induction of apoptosis in human HCT-116 cells assessed as irregular distribution of chromatin at 0.5 to 2.5 uM incubated for 24 hrs by acridine orange staining based microscopic analysis. The assay is classed as functional, cell-based. As to conditions: dose microM 0.5-2.5, time 24.0 hrs. The method in brief:
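HCT-116 cells were incubated at 0.5, 1.0 and 2.5 µM for 24 h and stained with acridine orange. Green fluorescence (excitation 480-490 nm), chromatin distribution and blebbing were inspected microscopically at 200× against untreated controls.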

Assay [14] concerns HCT-116. Briefly: Induction of apoptosis in human HCT-116 cells assessed as necrotic cells at 2.5 uM incubated for 48 hrs by annexin-V and propidium iodide staining based flow cytometry analysis (reference value: 0.36 %). Format: functional.
In assay [15] the test system is HCT-116. Briefly: Induction of mitochondrial membrane potential loss in human HCT-116 cells assessed as cells with depolarized mitochondria by measuring increase in J-monomer green fluorescence intensity at 2.5 uM incubated for 48 hrs by JC1 staining based flow cytometry analysis (reference value: 12.53 %). The assay is classed as functional.
Assay [16] has as its system HCT-116. Briefly: Induction of cell cycle arrest in human HCT-116 cells assessed as G0/G1 phase at 2.5 uM incubated for 48 hrs by propidium iodide based flow cytometry analysis (reference value: 28.2 %). Format: functional.
For assay [17], the system named is HCT-116. Briefly: Induction of cell cycle arrest in human HCT-116 cells assessed as G0/G1 phase at 1 uM incubated for 48 hrs by propidium iodide based flow cytometry analysis (reference value: 28.2 %). Format: functional.
The subject of the next assay is A549. Briefly: Cytotoxicity against human A549 cells assessed as reduction in cell viability incubated for 48 hrs by MTT assay. As to conditions: A549, 48 h. The assay is classed as functional, cell-based. The method in brief:
as §1

The source made the active and inactive calls. No cut-off for these calls is given here.

What is called IC50 is the concentration that gives 50% inhibition. Regarding `O=C(/C=C\Nc1ccc(Cl)cc1)c1nc(-c2ccc(F)cc2)n2ccccc12`, the Activity with HCT-116 [1] was 1.2%; with HCT-116 [2] it was 8.5%; in the assay on HCT-116 [3] it was 5.7%; in the assay with HCT-116 [4], 7%; in the assay with HCT-116 [5], 1.6%; in the assay on HCT-116 [6], “Dose-dependent effect”. Besides, the Activity in the assay on HCT-116 [8] was 15%; in the assay on HCT-116 [9], 85.48%; in the assay with HCT-116 [10] it was “Dose-dependent effect”; in the assay on HCT-116 [11], 6.94%; in the assay on HCT-116 [14] it was 13.3%; in the assay with HCT-116 [15], 20.68%. The Activity amounted to 41.9% with HCT-116 [16] and 38.7% in the assay on HCT-116 [17]. Also, the viability at 1 µM with HCT-116 [7] turned out to be 85.8%. For the same compound, the figures for the half-inhibitory concentration (IC50) with BT-474 and in the assay on A549 were 7.03 µM and 5.09 µM, respectively. For the same compound, the viability at 2.5 µM with HCT-116 [12] was 77.4%. Moreover, the result with HCT-116 [13] was Active.
